The text below walks through data of ChEMBL document CHEMBL2163288, “Design and characterization of a selenium-containing inhibitor of activated thrombin-activatable fibrinolysis inhibitor (TAFIa), a zinc-containing metalloprotease” (J Med Chem, 2012).

The source made the active and inactive calls. The rule behind the calls is not given here. Bounds are passed on as bounds.

Assay [1] deals with T1, Carboxypeptidase B2 (Homo sapiens) (UniProt Q96IY4).
T1 sequence (whole entry): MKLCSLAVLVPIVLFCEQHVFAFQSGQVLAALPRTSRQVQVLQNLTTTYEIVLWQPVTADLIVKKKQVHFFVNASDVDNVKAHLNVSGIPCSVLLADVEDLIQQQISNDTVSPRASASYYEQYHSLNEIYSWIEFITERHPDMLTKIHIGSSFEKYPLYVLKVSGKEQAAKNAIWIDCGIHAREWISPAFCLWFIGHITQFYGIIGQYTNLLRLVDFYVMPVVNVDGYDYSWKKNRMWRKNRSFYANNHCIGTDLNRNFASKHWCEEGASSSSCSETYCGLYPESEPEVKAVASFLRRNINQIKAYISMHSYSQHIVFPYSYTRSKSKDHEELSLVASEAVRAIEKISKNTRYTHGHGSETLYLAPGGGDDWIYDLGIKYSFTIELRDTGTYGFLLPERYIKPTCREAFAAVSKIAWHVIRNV
Put plainly: Inhibition of human activated TAFI using Hip-Arg as substrate at 10 uM incubated for 10 mins prior to substrate addition measured after 30 mins by spectrophotometric analysis. In short, it runs like this: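 Plasma-purified human TAFI activated with thrombomodulin (25 °C, 3 min), then thrombin (25 °C, 30 min). TAFIa (20 U/L) preincubated with compound at 25 °C for 10 min. Hip-Arg substrate (3.2 mM stock) added in 0.1 M Tris-HCl pH 7.6 with or without 10 μM DTT, 30 min at 25 °C. Stopped with PIPES/Tween 20; cyanuric acid colour read at 405 nm; IC50 from sigmoidal curves.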

Assay [2] is described as follows: Inhibition of human carboxypeptidase N using Hip-Lys as substrate incubated for 10 mins prior to substrate addition measured after 30 mins by spectrophotometric analysis. In short, it runs like this:
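Human plasma CPN (50 U/L) preincubated with compound at 37 °C for 10 min, then Hip-Lys (3.2 mM stock) added in 0.1 M Tris-HCl pH 7.6 (±10 μM DTT) for 30 min at 37 °C. Stopped with PIPES/Tween 20 buffer; cyanuric acid colour read at 405 nm; IC50 from sigmoidal inhibition curves.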

Assay [3] deals with T2, Carboxypeptidase B2 (Homo sapiens, UniProt Q96IY4).
T2 sequence (Q96IY4 whole entry): T1 sequence (whole entry)
Put plainly: Inhibition of human activated TAFI using Hip-Arg as substrate incubated for 10 mins prior to substrate addition measured after 30 mins by spectrophotometric analysis. In short, it runs like this: (§1)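 TAFI purified from human plasma, pre-mixed with 300 ng/mL thrombomodulin (25 °C, 3 min), then activated with 3 U/mL thrombin (25 °C, 30 min). 20 U/L TAFIa preincubated with compounds for 10 min at 25 °C. Hip-Arg (3.2 mM stock) in 0.1 M Tris pH 7.6, with or without 10 μM DTT final, for 30 min at 25 °C. Stopped with PIPES/Tween 20, cyanuric acid colour read at A405. IC50 taken from sigmoidal curves.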

A short description of assay [4]: Inhibition of human carboxypeptidase N using Hip-Lys as substrate incubated for 10 mins prior to substrate addition measured after 30 mins by spectrophotometric analysis in presence of dithiothreitol. In short, it runs like this: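 Human plasma carboxypeptidase N at 50 U/L preincubated with compounds for 10 min at 37 °C. Then Hip-Lys (3.2 mM stock) in 0.1 M Tris pH 7.6 buffer with DTT, for 30 min at 37 °C. Stopped with PIPES/Tween 20, cyanuric acid colour, A405. IC50 from sigmoidal inhibition curves.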

For assay [5], the target named is T2, Carboxypeptidase B2. Briefly: Inhibition of human activated TAFI using Hip-Arg as substrate incubated for 10 mins prior to substrate addition measured after 30 mins by spectrophotometric analysis in presence of dithiothreitol. In short, it runs like this:
as §1

In assay [6] the target is T3, Carboxypeptidase B (Sus scrofa, UniProt P09955).
T3 sequence (P09955 whole entry): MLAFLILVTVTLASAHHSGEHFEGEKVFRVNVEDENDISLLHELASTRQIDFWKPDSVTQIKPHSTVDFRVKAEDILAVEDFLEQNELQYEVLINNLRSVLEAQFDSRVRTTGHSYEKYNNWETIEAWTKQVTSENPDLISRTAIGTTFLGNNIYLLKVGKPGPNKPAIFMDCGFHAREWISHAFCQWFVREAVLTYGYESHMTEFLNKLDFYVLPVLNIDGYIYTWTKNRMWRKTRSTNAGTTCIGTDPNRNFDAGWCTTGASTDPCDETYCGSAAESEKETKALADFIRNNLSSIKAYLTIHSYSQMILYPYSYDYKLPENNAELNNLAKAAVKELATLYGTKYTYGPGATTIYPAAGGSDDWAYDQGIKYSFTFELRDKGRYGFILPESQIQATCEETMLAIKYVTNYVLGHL
Briefly: Inhibition of pig pancreatic carboxypeptidase B using Hip-Arg as substrate incubated for 10 mins prior to substrate addition measured after 30 mins by spectrophotometric analysis in presence of dithiothreitol. In short, it runs like this: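 Porcine pancreatic CPB at 20 U/L preincubated with compounds for 10 min at 25 °C. Then Hip-Arg (3.2 mM stock) in 0.1 M Tris pH 7.6 with 10 μM DTT final, for 30 min at 25 °C. Stopped with PIPES/Tween 20, cyanuric acid colour, absorbance at 405 nm. IC50 from sigmoidal inhibition curves.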

The nature of assay [7]: Selectivity ratio of IC50 for pig pancreatic carboxypeptidase B to IC50 for human activated TAFI.
The target in assay [8] is T3, Carboxypeptidase B. Briefly: Inhibition of pig pancreatic carboxypeptidase B using Hip-Arg as substrate incubated for 10 mins prior to substrate addition measured after 30 mins by spectrophotometric analysis.
The species named for assay [9] is Homo sapiens. Briefly: Selectivity ratio of IC50 for human carboxypeptidase N to IC50 for human activated TAFI.

As to `O[C@@H](CS)[C@@H](O)CS`, in [1], the inhibition result is “inactive”.
Regarding `NCCCCCC(CS)C(=O)O` (stereo not given), the 50% inhibitory concentration (IC50) – broadly, the point on the concentration scale where inhibition reaches its midpoint – amounted to 1.4 µM in [2] and 0.034 µM in assay [3].
In the case of `Nc1ccc(CC(C[Se][Se]CC(Cc2ccc(N)nc2)C(=O)O)C(=O)O)cn1` (stereo not given), the IC50 in assay [4] was determined as 0.00029 µM; in assay [5] it was 0.0022 nM; in assay [6] it was 0.00019 µM; in assay [2] it was 4.2 µM; in [3], 0.2 µM; in [8], 0.28 µM. The Ratio IC50 in assay [7] worked out at 3.
`NCCCCCC(C[Se]C(=O)CCc1ccccc1)C(=O)O` (stereo not given): the IC50 in assay [4] is 0.014 µM; in [5], 5.3 nM; in assay [6], 0.0032 µM; in [2], 1.7 µM; in [3], 2 µM; in [8] it was 1.4 µM.
On to `CCOC(=O)C(C[Se]C(=O)CC)Cc1ccc(N)nc1` (stereo not given), for which the IC50 in assay [4] is 1.7 µM; in assay [5] it was 890 nM; in assay [6] it was 2.5 µM; in [2] it was 15 µM; in [3], 180 µM; in [8], more than 3800 µM. For the same compound, the Ratio IC50 in assay [7] stood at 3.
As to `CCOC(=O)C(CCCCCN)C[Se]C(=O)CC` (stereo not given), the IC50 was 0.16 µM in [4]; 30 nM in [5]; 0.033 µM in assay [6]; 14 µM in assay [2]; 1.4 µM in assay [3]; 910 µM in [8].
For the compound `CCC(=O)[Se]CC(CCCCCN)C(=O)O` (stereo not given), the IC50 is 0.018 µM in assay [4]; 1.1 nM in assay [5]; 0.0011 µM in [6]; 2 µM in [2]; 0.76 µM in assay [3]; 1.9 µM in assay [8].
Regarding `CCOC(=O)C(CS)CCCCCN` (stereo not given), the Ratio IC50 in assay [9] is 0.4. Moreover, the IC50 is 25 µM in assay [2], 62 µM in [3] and 260 µM in assay [8].
For the compound `Nc1ncc(CC(C[Se][Se]CC(Cc2cnc(N)c(Cl)c2)C(=O)O)C(=O)O)cc1Cl` (stereo not given), the IC50 is more than 3800 µM in [4]; 0.025 nM in assay [5]; 0.0015 µM in assay [6]; more than 3800 µM in assay [2]; 3.3 µM in assay [3]; 370 µM in assay [8]. Further, in assay [7], the Ratio IC50 was found to be 3.
In the case of `NCCCCCC(C[Se][Se]CC(CCCCCN)C(=O)O)C(=O)O` (stereo not given), the IC50 in assay [4] was 0.0086 µM; in [5], 2 nM; in assay [6] it was 0.0011 µM; in assay [2], more than 3800 µM; in [3], more than 3800 µM; in assay [8], 110 µM.
As to `NCCCCCC(C[Se]C(=O)CCCc1ccccc1)C(=O)O` (stereo not given), the IC50 in assay [4] is 0.016 µM; in assay [5] it was 4.1 nM; in assay [6], 0.0032 µM; in assay [2], 6 µM; in assay [3], 1.6 µM; in assay [8], 1.5 µM.
As to `CC(C)[C@H](NC(=O)CCc1ccccc1)P(=O)(O)C[C@@H](CCCCCN)C(=O)O`, the values for the IC50 in [2], in assay [3] and in [8] were 6.7 µM, 0.0055 µM and 0.0049 µM, respectively.
Taken in the same sequence, the figures for `CCOC(=O)C(CCCCCN)CSC(C)=O` (stereo not given) were more than 3800 µM, 310 µM and 19 µM.
Consider `CCOC(=O)C(C[Se]C(=O)CC)Cc1cnc(N)c(Cl)c1` (stereo not given), for which the IC50 is more than 3800 µM in assay [4]; 2600 nM in assay [5]; 130 µM in assay [6]; more than 3800 µM in assay [2]; more than 3800 µM in assay [3]; more than 3800 µM in assay [8]. In assay [7], the Ratio IC50 was 3.
As to `CC(=O)SCC(CCCCCN)C(=O)O` (stereo not given), in assay [9], the Ratio IC50 was determined as 40. Also, the IC50 in [2] is 160 µM; in [3] it was 3.8 µM; in assay [8], 1.4 µM.
